Converted amounts (≈) assume the structure as drawn. The source made the active and inactive calls. The calls are words filed in the database; no cut-off is given here.
Legend:
[1] = test system: Staphylococcus aureus; assay: Antibacterial activity against Staphylococcus aureus ATCC 25923 up to 1024 ug/ml incubated for 18 to 24 hrs followed by addition incubation for 18 to 24 hrs on MHA plates; format: functional, organism-based
How it was run: (§1)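 Read-out is the minimum bactericidal concentration (MBC), determined separately against Escherichia coli and Staphylococcus aureus.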

[2] = test system: Plasmodium falciparum; assay: Antiplasmodial activity against Plasmodium falciparum 3D7 incubated for 36 to 42 hrs by Giemsa staining method; format: functional, organism-based
How it was run: (§2)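 In vitro maturation assay on the chloroquine-sensitive P. falciparum 3D7 strain.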

[3] = test system: Escherichia coli; assay: Antibacterial activity against Escherichia coli ATCC 25922 incubated for 18 to 24 hrs followed by addition incubation for 18 to 24 hrs on MHA plates; format: functional; how it was run: as §1
[4] = test system: Escherichia coli; assay: Antibacterial activity against Escherichia coli ATCC 25922 up to 1024 ug/ml incubated for 18 to 24 hrs followed by addition incubation for 18 to 24 hrs on MHA plates; format: functional, organism-based; how it was run: as §1
[5] = test system: Staphylococcus aureus; assay: Antibacterial activity against Staphylococcus aureus ATCC 25923 incubated for 18 to 24 hrs followed by addition incubation for 18 to 24 hrs on MHA plates; format: functional; how it was run: as §1
[6] = Iron chelation activity assessed as drug level causing 50% iron chelation at 20 to 500 ug/ml using FeCl2 and ferrozine; format: physicochemical; conditions: for EC50: read-out: Activity
How it was run: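 The value is the concentration giving 50% chelation ability (50% CA), reported in mM.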

[7] = test system: Plasmodium falciparum; assay: Antiplasmodial activity against Plasmodium falciparum 3D7 up to 5092 ug/ml incubated for 36 to 42 hrs by Giemsa staining method; format: functional, organism-based; conditions: in the assay text read “5092 ng/ml” for “5092 ug/ml”; how it was run: as §2
[8] = Iron chelation activity at 500 ug/ml using FeCl2 and ferrozine; format: physicochemical
[9] = Plasmodium falciparum, 3D7, read-out: IC50

IC50 [2, 9] [µM] | EC50 [6] [µM] | IC50 [2] | Activity [6] | Activity [8] | SMILES | Activity [1] | MBC [3] | Activity [4] | MBC [5] | Activity [7]
5.5 |  |  |  |  | COc1cc2cc(-c3ccccc3C)c(=O)n(O)c2cc1OC | inactive | inactive | inactive | inactive | 
1.4 | 240 |  |  |  | O=c1c(-c2cccc3ccccc23)cc2c(F)cccc2n1O | inactive | inactive | inactive | inactive | 
2.5 |  |  |  |  | O=c1c(-c2cccc3ccccc23)cc2cc(O)ccc2n1O | inactive | 3.4 mM (≈ 1030 µg/mL) |  | inactive | 
 | 280 | Not Active |  |  | O=c1c(-c2cccc3ccccc23)c(O)c2ccccc2n1O |  | inactive | inactive | 1.7 mM (≈ 516 µg/mL) | inactive
1.3 | 280 |  |  |  | COc1ccc2c(c1)cc(-c1ccccc1C)c(=O)n2O |  | inactive | inactive | 3.6 mM (≈ 1010 µg/mL) | 
2.6 |  |  |  |  | O=c1c(-c2cccc3ccccc23)cc2ccccc2n1O | inactive | inactive | inactive | inactive | 
1.3 | 250 |  |  |  | COc1ccc2c(c1)cc(-c1cccc3ccccc13)c(=O)n2O | inactive | inactive | inactive | inactive | 
 |  | Not Active |  |  | COc1ccccc1-c1c(O)c2ccccc2n(O)c1=O | inactive | inactive | inactive | inactive | inactive
1.9 |  |  |  |  | O=c1c(-c2cccc3ccccc23)cc2c3c(ccc2n1O)OCO3 |  | inactive | inactive | 3.1 mM (≈ 1030 µg/mL) | 
7.6 |  |  |  |  | COc1ccccc1-c1cc2ccccc2n(O)c1=O |  | 1.9 mM (≈ 508 µg/mL) |  | 3.8 mM (≈ 1020 µg/mL) | 
4.2 |  |  |  |  | O=c1c(-c2cccc3ccccc23)cc2cc3c(cc2n1O)OCO3 | inactive | inactive | inactive | inactive | 
3.5 |  |  |  |  | Cc1ccccc1-c1cc2cc(O)ccc2n(O)c1=O |  | 1.9 mM (≈ 508 µg/mL) |  | 3.8 mM (≈ 1020 µg/mL) | 
5 |  |  |  |  | COc1cc2cc(-c3cccc4ccccc34)c(=O)n(O)c2cc1OC | inactive | inactive | inactive | inactive | 
3 |  |  |  |  | Cc1ccccc1-c1cc2ccccc2n(O)c1=O |  | inactive | inactive | 4.1 mM (≈ 1030 µg/mL) | 
1.1 | 240 |  |  |  | O=c1c(-c2cccc3ccccc23)cc2cc(F)ccc2n1O | inactive | inactive | inactive | inactive | 
4.8 | 290 |  |  |  | Cc1ccccc1-c1cc2cc(F)ccc2n(O)c1=O | inactive | inactive | inactive | inactive | 

The remaining lines, values behind:

SMILES | IC50 [2, 9] [µM] | EC50 [6] [µM] | IC50 [2] | Activity [6] | Activity [8] | Activity [1] | MBC [3] | Activity [4] | MBC [5] | Activity [7]
O=c1c(-c2ccccc2C(F)(F)F)cc2ccccc2n1O | 5.9 |  |  |  |  |  | inactive | inactive | 3.4 mM (≈ 1040 µg/mL) | 
Cc1ccccc1-c1cc2cc3c(cc2n(O)c1=O)OCO3 | 4.6 |  |  |  |  | inactive | inactive | inactive | inactive | 
Cc1ccccc1-c1cc2c(F)cccc2n(O)c1=O | 5 | 280 |  |  |  | inactive | inactive | inactive | inactive | 
C=C[C@]1(C)C[C@H](C)C[C@H](C)[C@H]1c1c(O)ccn(O)c1=O | 0.8 |  |  |  |  |  |  |  |  | 
Cc1ccccc1-c1cc2c3c(ccc2n(O)c1=O)OCO3 | 3.6 |  |  |  |  | inactive | inactive | inactive | inactive | 
O=c1c(-c2ccccc2C(F)(F)F)c(O)c2ccccc2n1O |  |  | Not Active |  |  | inactive | inactive | inactive | inactive | inactive
O=c1c(-c2ccccc2)c(O)c2ccccc2n1O |  |  | Not Active |  |  | inactive | 4 mM (≈ 1010 µg/mL) |  | inactive | inactive
O=c1c(-c2ccc3ccccc3c2)c(O)c2ccccc2n1O |  |  | Not Active |  |  | inactive | inactive | inactive | inactive | inactive
O=c1c(-c2ccccc2)cc2ccccc2n1O | 14 |  |  |  |  | inactive | inactive | inactive | inactive | 
O=c1c(-c2ccc3ccccc3c2)cc2ccccc2n1O | 2.9 |  |  |  |  |  | inactive | inactive | 3.6 mM (≈ 1030 µg/mL) | 
Cc1ccccc1-c1c(O)c2ccccc2n(O)c1=O |  |  | Not Active |  |  | inactive | inactive | inactive | inactive | inactive
O=c1[nH]c2ccccc2cc1-c1cccc2ccccc12 |  |  | Not Active | Not Active | Not Active | inactive | inactive | inactive | inactive | inactive

— ChEMBL document CHEMBL3351258, “An amidation/cyclization approach to the synthesis of N-hydroxyquinolinones and their biological evaluation as potential anti-plasmodial, anti-bacterial, and iron(II)-chelating agents” (Bioorg Med Chem Lett, 2015)
